From ChEMBL document CHEMBL1123133, “1H-2-Benzopyran-1-one derivatives, microbial products with pharmacological activity. Conversion into orally active derivatives with antiinflammatory and antiulcer activities” (J Med Chem, 1985)

Key:
Rattus norvegicus [1] = experiment: Gastroprotective activity as % protection against stress ulcers in 5 rats after an oral dose of 100 mg/kg; type: functional
How it was run: (§1)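 Stress ulcer by restraint and water immersion: male Wistar rats (160–180 g), fasted 24 h, given test compound po or ip as HCl salt in aqueous glycerin/HCO-60 formulation (1/12/0.05 by weight). Vehicle-only controls. After 1 h, restrained in net cage and immersed in 21 °C water for 6 h. Percent ulcer inhibition calculated; five rats per dose.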

Rattus norvegicus [2] = experiment: % recovery from whole blood of 7 wistar rats after an oral dose of the compound; type: ADME, organism-based; settings: in vivo
Rattus norvegicus [3] = experiment: Gastroprotective activity as % protection against stress ulcers in 5 rats after an intraperitoneal dose of 25 mg/kg; type: functional; how it was run: as §1
Rattus norvegicus [4] = experiment: Gastroprotective activity as % protection against stress ulcers in 5 rats after an intraperitoneal dose of 12.5 mg/kg; type: functional; how it was run: as §1
Rattus norvegicus [5] = experiment: Concentration detected in blood of rat 3 hr after an oral dose of 200 mg/kg; ND is Not Detected; type: ADME, organism-based; set-up: dose 200 mg/kg, route oral; settings: in vivo
How it was run: (§2)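 Male Wistar rats (120–160 g), 5–7 per group, fasted 24 h, given 200 mg/kg orally as aqueous HCl salt formulation (drug/glycerin/HCO-60 1/12/0.05 by weight). Jugular blood taken under ether at 1 or 3 h into citric acid; plasma deproteinized with ethanol (acetone for 5d) and analysed by C18 HPLC at 254 nm. Values recovery-corrected, mean of 6–7 rats.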

Rattus norvegicus [6] = experiment: Concentration 1 detected in blood of rat 1 hr after an oral dose of 200 mg/kg of the compound; ND is Not Detected.; type: ADME, organism-based; set-up: dose 200 mg/kg, route oral; settings: in vivo; how it was run: as §2
Rattus norvegicus [7] = experiment: Gastroprotective activity as % protection against stress ulcers in 5 rats after an oral dose of 50 mg/kg; type: functional; how it was run: as §1
Rattus norvegicus [8] = experiment: Gastroprotective activity as % protection against stress ulcers in 5 rats after an intraperitoneal dose of 50 mg/kg; type: functional; how it was run: as §1
Rattus norvegicus [9] = experiment: Gastroprotective activity as % protection against stress ulcers in 5 rats after an oral dose of 25 mg/kg; type: functional; how it was run: as §1
[10] = Solubility in phosphate buffer, tested as a HCl salt; type: physicochemical
How it was run: (§3)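 HCl salts suspended in excess in water or 10 mM phosphate buffer pH 7.5, sonicated 10 min at 20 °C to saturation, centrifuged; supernatant quantified by HPLC.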

Rattus norvegicus [11] = experiment: Concentration 5e detected in blood of rat 1 hr after an oral dose of 200 mg/kg of the compound; type: ADME, organism-based; set-up: dose 200 mg/kg, route oral; settings: in vivo; how it was run: as §2
Rattus norvegicus [12] = experiment: % recovery of the compound, compound 1 and compound 6a from whole blood of 7 wistar rats after an oral dose of the compound; type: ADME, organism-based; settings: in vivo
Rattus norvegicus [13] = experiment: Concentration 6e detected in blood of rat 3 hr after an oral dose of 200 mg/kg of the compound; type: ADME, organism-based; set-up: dose 200 mg/kg, route oral; settings: in vivo; how it was run: as §2
[14] = Lipid solubility measured as chloroform-water partition coefficient; type: physicochemical
How it was run: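 Partition between chloroform and 10 mM phosphate buffer pH 7.5 (1:1 volume); drug at 1 mg/mL initially in aqueous phase, shaken 20 min at 20 °C, centrifuged, both phases quantified by HPLC. HCl salts used.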

Rattus norvegicus [15] = experiment: Concentration 1 detected in blood of rat 3 hr after an oral dose of 200 mg/kg; ND is Not Detected.; type: ADME, organism-based; set-up: dose 200 mg/kg, route oral; settings: in vivo; how it was run: as §2
Rattus norvegicus [16] = experiment: Concentration 6e detected in blood of rat 1 hr after an oral dose of 200 mg/kg of the compound; type: ADME, organism-based; set-up: dose 200 mg/kg, route oral; settings: in vivo; how it was run: as §2
[17] = Solubility in water, tested as a HCl salt; type: physicochemical; settings: read-out: S; how it was run: as §3
Rattus norvegicus [18] = experiment: Concentration 1 detected in blood of rat 1 hr after an oral dose of 200 mg/kg; ND is Not Detected.; type: ADME, organism-based; set-up: dose 200 mg/kg, route oral; settings: in vivo; how it was run: as §2
Rattus norvegicus [19] = experiment: Concentration 5e detected in blood of rat 3 hr after an oral dose of 200 mg/kg of the compound; type: ADME, organism-based; set-up: dose 200 mg/kg, route oral; settings: in vivo; how it was run: as §2
[20] = Concentration detected in blood of rat 3 hr after an oral dose of 200 mg/kg of the compound; type: ADME, organism-based; set-up: dose 200 mg/kg, route oral; how it was run: as §2
[21] = Concentration detected in blood of rat 1 hr after an oral dose of 200 mg/kg; type: ADME, organism-based; set-up: dose 200 mg/kg, route oral; how it was run: as §2
Rattus norvegicus [22] = experiment: % recovery 1 from whole blood of 7 wistar rats after an oral dose of the compound; type: ADME, organism-based; settings: in vivo
Rattus norvegicus [23] = experiment: Antiinflammatory activity evaluated as Minimum effective oral dose that inhibits carrageenan paw edema in rat; type: functional
Cavia porcellus = experiment: Antiinflammatory activity evaluated as Minimum effective oral dose that inhibits dextran UV erythema in guinea pig; type: functional
Rattus norvegicus [24] = experiment: Antiinflammatory activity evaluated as Minimum effective oral dose that inhibits bradykinin paw edema in rat; type: functional
Rattus norvegicus [25] = experiment: Antiinflammatory activity evaluated as Minimum effective oral dose that inhibits dextran paw edema in rat; type: functional
Rattus norvegicus [26] = experiment: Antiinflammatory activity evaluated as Minimum effective oral dose that inhibits adjuvant arthritis in rats; type: functional
How it was run: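 Adjuvant arthritis: male Sprague-Dawley rats (180–200 g), 8–10 per group, injected in right hind paw with Mycobacterium butyricum powder in corn oil (0.6 mg/0.1 mL). Oral dosing started 1 h after adjuvant, then daily for 18 days; observed 28 days. Minimum effective dose recorded.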

| Compound | P [14] | Protection (Rattus norvegicus [1]) | Protection (Rattus norvegicus [3]) | Protection (Rattus norvegicus [4]) | Protection (Rattus norvegicus [7]) | Protection (Rattus norvegicus [8]) | Protection (Rattus norvegicus [9]) | other results |
| --- | --- | --- | --- | --- | --- | --- | --- | --- |
| CC(C)C[C@H](NC(=O)[C@@H](O)[C@@H](O)[C@@H](N)CC(=O)O)[C@@H]1Cc2cccc(O)c2C(=O)O1 |  | 17% | 100% | 78% | 0% | 94% | 0% | Recovery (Rattus norvegicus [2]): 50%; Concentration (Rattus norvegicus [5]): Not detected; Concentration (Rattus norvegicus [6]): Not detected |
| CC(C)C[C@H](NC(=O)C(O)C1OC(=O)CC1N)[C@@H]1Cc2cccc(O)c2C(=O)O1.Cl (stereo not given in full) |  | 78% | 83% | 66% | 66% | 83% | 44% | concentration at 3 h [20]: 600 ng/mL; concentration at 1 h [21]: 800 ng/mL; Recovery (Rattus norvegicus [22]): 50% |
| COc1ccc2c(c1)c(CC(=O)O)c(C)n2C(=O)c1ccc(Cl)cc1 [INDOMETHACIN] |  |  |  |  |  |  |  | ED50 (Rattus norvegicus [23]): 1.3 mg/kg; ED50 (Cavia porcellus): < 6 mg/kg; ED50 (Rattus norvegicus [24]): > 25 mg/kg; ED50 (Rattus norvegicus [25]): > 25 mg/kg; EDmin (Rattus norvegicus [26]): 3 mg/kg |
| CNCC(=O)O [SARCOSINE] | < 0.03 |  |  |  |  |  |  |  |

Now from value to compound, other results behind:

| P [14] | Compound | Protection (Rattus norvegicus [1]) | Protection (Rattus norvegicus [3]) | Protection (Rattus norvegicus [4]) | Protection (Rattus norvegicus [7]) | Protection (Rattus norvegicus [8]) | Protection (Rattus norvegicus [9]) | other results |
| --- | --- | --- | --- | --- | --- | --- | --- | --- |
| 1900 | CCCCCNC1CC(=O)OC1C(O)C(=O)NC(CC(C)C)C1Cc2cccc(O)c2C(=O)O1 (stereo not given) | 56% | 56% |  | 33% | 44% | 44% | solubility [10]: 330 µg/mL; Concentration (Rattus norvegicus [11]): 1200 ng/mL; Recovery (Rattus norvegicus [12]): 50%; Concentration (Rattus norvegicus [13]): 600 ng/mL; Concentration (Rattus norvegicus [15]): Not detected; Concentration (Rattus norvegicus [16]): 800 ng/mL; solubility [17]: 7300 µg/mL; Concentration (Rattus norvegicus [18]): Not detected; Concentration (Rattus norvegicus [19]): 800 ng/mL |
| 0.1 | Cn1cnc2c1c(=O)[nH]c(=O)n2C [THEOBROMINE] |  |  |  |  |  |  |  |
